Our source for the Activity and Ki values is ChEMBL document CHEMBL2177098, “Synthesis and evaluation of novel ¹⁸F labeled 2-pyridinylbenzoxazole and 2-pyridinylbenzothiazole derivatives as ligands for positron emission tomography (PET) imaging of β-amyloid plaques” (J Med Chem, 2012).

Broadly, the Ki is the equilibrium dissociation constant of an inhibitor or competing ligand from its target. Higher therefore signals lower affinity.

Test [1] deals with Amyloid-beta precursor protein (Homo sapiens) (UniProt P05067). In words: Binding affinity to amyloid beta plaques in Alzheimer patient brain at 370 KBq/100 ul after 1 hr by autoradiographic analysis. The settings on record: tested as the 18F-labelled form.
Amyloid-beta precursor protein (Homo sapiens), sequence (P05067 whole entry): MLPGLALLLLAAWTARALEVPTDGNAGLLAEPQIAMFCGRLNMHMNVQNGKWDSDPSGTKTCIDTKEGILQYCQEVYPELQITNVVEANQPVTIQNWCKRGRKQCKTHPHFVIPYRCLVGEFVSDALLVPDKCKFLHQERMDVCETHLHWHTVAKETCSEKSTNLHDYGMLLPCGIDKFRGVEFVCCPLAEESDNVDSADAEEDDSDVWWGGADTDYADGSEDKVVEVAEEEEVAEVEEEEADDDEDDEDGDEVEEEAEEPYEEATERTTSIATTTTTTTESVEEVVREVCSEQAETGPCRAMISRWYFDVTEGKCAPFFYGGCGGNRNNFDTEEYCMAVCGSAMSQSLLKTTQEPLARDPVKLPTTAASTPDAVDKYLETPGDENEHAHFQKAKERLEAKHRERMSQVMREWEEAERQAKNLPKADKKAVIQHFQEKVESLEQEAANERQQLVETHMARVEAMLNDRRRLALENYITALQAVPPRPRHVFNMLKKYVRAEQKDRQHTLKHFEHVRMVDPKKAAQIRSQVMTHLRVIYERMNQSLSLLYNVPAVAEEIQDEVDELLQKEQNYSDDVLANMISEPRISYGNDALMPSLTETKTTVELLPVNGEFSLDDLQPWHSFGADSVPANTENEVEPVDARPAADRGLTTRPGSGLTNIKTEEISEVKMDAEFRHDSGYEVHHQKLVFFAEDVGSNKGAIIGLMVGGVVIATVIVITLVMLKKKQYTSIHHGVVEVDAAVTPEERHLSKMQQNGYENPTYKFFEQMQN
Test [2] is filed under the species Mus musculus. In words: Binding affinity to amyloid beta plaques in transgenic C57BL6 mouse hippocampus expressing APP Swedish mutant/PSEN1 at 370 KBq/100 ul after 1 hr by thioflavinS-staining method. Format: tissue-based. The settings on record: tested as the 18F-labelled form. An outline of the steps: (§1)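 Paraffin brain sections from 12-month-old Tg mice (C57BL6, APPswe/PSEN1) and age-matched controls, deparaffinized through xylene and graded ethanol, then PBS (0.2 M, pH 7.4) 30 min. Incubated with 18F tracer (370 KBq per 100 μL) 1 h at room temperature, washed in 40% EtOH, rinsed in water, then phosphor plate exposure 2 h. The same sections were afterwards stained with 0.125% thioflavin S in 10% EtOH for 3 min and washed in 40% EtOH.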

The species named for test [3] is Mus musculus. In words: Binding affinity to amyloid beta plaques in transgenic C57BL6 mouse cortex expressing APP Swedish mutant/PSEN1 at 370 KBq/100 ul after 1 hr by autoradiographic analysis. The settings on record: tested as the 18F-labelled form. The gist of the method: as §1
The species entered for test [4] is Mus musculus. In words: Binding affinity to amyloid beta plaques in transgenic C57BL6 mouse hippocampus expressing APP Swedish mutant/PSEN1 at 370 KBq/100 ul after 1 hr by autoradiographic analysis. Format: tissue-based. The settings on record: tested as the 18F-labelled form. The gist of the method:
as §1

The species entered for test [5] is Mus musculus. In words: Binding affinity to amyloid beta plaques in transgenic C57BL6 mouse cortex expressing APP Swedish mutant/PSEN1 at 370 KBq/100 ul after 1 hr by thioflavinS-staining method. To be noted: tested as the 18F-labelled form. The gist of the method:
as §1

Test [6] in a line: Displacement of [125I]-IMPY from amyloid beta (1 to 42) fibrils after 2 hrs by gamma-counting analysis. An outline of the steps:
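Competition binding with aggregated Aβ1-42 fibrils and [125I]IMPY (60000−100000 cpm/100 μL) in 0.05% BSA (1 mL total); inhibitors 10⁻⁴−10^−8.5 M in ethanol. Incubated 37 °C for 2 h, then GF/B vacuum filtration with PBS (0.02 M, pH 7.4) washes and γ counting. Three repeats; IC50 converted to Ki by Cheng−Prusoff.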

Active and inactive are the calls of the source. The rule behind the calls is not given here.

For the molecule `CNc1ccc(-c2nc3ccc(OCCOCCOCCF)cc3s2)cn1`, the outcome (in test [1]; in the test filed under Mus musculus [2]; in the test listed under Mus musculus [3]; in the test filed under Mus musculus [4]; in the test filed under Mus musculus [5]) was Active. Moreover, in test [6], the affinity corresponds to a Ki of 9.3 nM.
